TDP2 absorb – TDP2 (human) inhibition, absorbance primary screen | O95551 | recombinant TDP2, T5PNP hydrolysis, p-nitrophenol absorbance 415 nm | inhibition, % at 12.8 µM | 370,000 tested, 0.34% active | AID 720702;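 active = inhibition above the mean of all tested compounds plus 3 SD, set per campaign, cut at about 25% in these data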;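 note: 0% = DMSO with enzyme and 100% = buffer with substrate but no TDP2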
Target sequence (O95551 whole entry, looked up): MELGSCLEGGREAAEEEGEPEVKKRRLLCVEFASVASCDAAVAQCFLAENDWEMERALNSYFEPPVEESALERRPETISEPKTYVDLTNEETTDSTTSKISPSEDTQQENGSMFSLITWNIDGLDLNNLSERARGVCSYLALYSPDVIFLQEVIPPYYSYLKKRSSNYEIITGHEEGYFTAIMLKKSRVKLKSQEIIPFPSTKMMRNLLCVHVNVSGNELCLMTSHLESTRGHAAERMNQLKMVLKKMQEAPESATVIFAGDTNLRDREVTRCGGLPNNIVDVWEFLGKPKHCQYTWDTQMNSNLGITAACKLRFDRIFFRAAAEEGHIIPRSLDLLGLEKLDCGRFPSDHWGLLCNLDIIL
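Test system: human TDP2 enzyme; Input: 120 nM TDP2 per well; Buffer or medium: Mg2+-containing Tris-HCl buffer, pH 7.5; Reagent: 5 mM T5PNP; Dosing: 12.8 µM single point, 1% DMSO; Incubation: reaction 2 h, 37 °C; Detection: p-Nitrophenol epi absorbance; Read-out: % inhibition relative to enzyme-containing and enzyme-free wells; Replicates: single well per compound.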
GSTO1 inh – GSTO1 inhibition, counter-screen for RBBP9 inhibitors | 300,000 tested, 1.1% active | inhibition, % at 5.96 µM | P78417 | recombinant GSTO1, activity-based probe fluorescence polarization | AID 1974;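 active = inhibition above the campaign mean inhibition plus 3 SD, cut at about 35% in these data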;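 note: 0% = GSTO1-1 with DMSO and 100% = wells lacking GSTO1-1 enzyme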
Target sequence (P78417 whole entry, looked up): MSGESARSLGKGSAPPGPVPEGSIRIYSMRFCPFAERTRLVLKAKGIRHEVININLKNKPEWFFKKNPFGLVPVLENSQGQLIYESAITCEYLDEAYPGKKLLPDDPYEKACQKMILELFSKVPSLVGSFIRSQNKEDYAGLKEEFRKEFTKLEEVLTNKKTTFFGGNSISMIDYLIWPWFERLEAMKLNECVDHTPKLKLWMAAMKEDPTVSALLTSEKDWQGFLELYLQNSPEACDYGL
Fh CTSL1 inh – counter-screen for PFM18AAP inhibitors: inhibitors of F. hepatica cathepsin L1; recombinant F. hepatica cathepsin L1, Z-Leu-Arg-MCA fluorescence; inhibition, % at 5.96 µM; 300,000 tested, 0.49% active; AID 1906;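 active = inhibition above the mean of all tested compounds plus 3 SD, set per screening campaign, cut at about 17% in these data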;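 note: 0% = plate median of test compound wells and 100% = 1 µM Z-Phe-Ala-diazomethylketone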
PAD4 FP inh – blocks human protein arginine deiminase 4. Q9UM07. recombinant PAD4, RCA probe fluorescence polarization. inhibition, % at 6.36 µM. 330,000 tested, 0.41% active;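 active = percent inhibition above a cutoff equal to the mean of all tested compounds plus 3 SD, cut at about 15% in these data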;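 note: 0% = PAD4 with RCA probe and DMSO and 100% = probe without PAD4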
TDP2 inh conf – human TDP2 inhibition, confirmation | recombinant human TDP2, absorbance read-out | inhibition, % at 12.8 µM | 1,100 tested, 22% active | shares compounds with TDP2 absorb; in the data active = inhibition above about 25%;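 note: 0% = vehicle with enzyme and 100% = no enzyme buffer only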
An asterisk follows results filed as active. In the library only some 1.4% were active in any assay of this set; here they are far more common.

For Cc1cccc(N(C(=O)CNC(=O)c2ccco2)C(C(=O)NC2CCCCC2)c2cccnc2)c1 (stereo unspecified) the results were TDP2 absorb -7, GSTO1 inh 4, Fh CTSL1 inh -3 and PAD4 FP inh 2.
`O=C(Cn1ncc2c1-c1ccccc1OC2)N1CCN(Cc2ccccc2)CC1` gave TDP2 absorb 29*, GSTO1 inh -2, Fh CTSL1 inh -4, PAD4 FP inh -6 and TDP2 inh conf 10.
For COc1ccc(NC(=O)CN(C)S(=O)(=O)c2ccc(Br)s2)cc1 the results were TDP2 absorb 25*, GSTO1 inh -1, Fh CTSL1 inh -4, PAD4 FP inh -2 and TDP2 inh conf 1.
CCOC(=O)C1=CCN(S(=O)(=O)c2cccc(Cl)c2)C1c1ccc(Cl)c(Cl)c1 (stereo unspecified) was read as TDP2 absorb -2.
For NS(=O)(=O)c1ccc(CCNCC(=O)NCc2ccccc2Cl)cc1 the results were TDP2 absorb 27*, GSTO1 inh -3, Fh CTSL1 inh -5, PAD4 FP inh 14 and TDP2 inh conf 1.
Cc1cc(C)cc(N(CC(=O)NC2CCC(C)CC2)S(=O)(=O)c2ccccc2)c1 (stereo unspecified) was read as TDP2 absorb 4.
CN(C)c1ccc2cc(S(=O)(=O)O)cc(O)c2c1 was read as TDP2 absorb 55* and TDP2 inh conf 13.
For O=C(c1ccco1)[C@@H]1[C@@H]2C(=O)N(c3ccc(F)cc3)C(=O)[C@@H]2C2c3ccccc3C=CN21 (stereo partly specified) the results were TDP2 absorb 29*, GSTO1 inh 31, Fh CTSL1 inh 14, PAD4 FP inh -13 and TDP2 inh conf 17.
For O=C(c1ccc(F)cc1Cl)N1CCC(Oc2cccnc2)CC1 the results were TDP2 absorb -7.
`COc1c2c(cc3c1C(CC(O)Cc1ccccc1)N(C)CC3)OCO2` (stereo unspecified) gave TDP2 absorb 25*, GSTO1 inh -1, Fh CTSL1 inh -4, PAD4 FP inh -1 and TDP2 inh conf -2.
O=S(=O)(Nc1cc(Sc2cccc3cccnc23)c(O)c2ccccc12)c1ccccc1 was read as TDP2 absorb 33* and TDP2 inh conf 7.
`CC1=NN(CCC#N)C(=O)/C1=C/c1ccc(N(C)C)cc1` gave TDP2 absorb 42*, GSTO1 inh 23, Fh CTSL1 inh 0, PAD4 FP inh -21 and TDP2 inh conf -4.
Screening COc1ccc(/C=C/C(=O)NC2CCCCC2C)cc1 (stereo unspecified) returned TDP2 absorb -7, GSTO1 inh 3, Fh CTSL1 inh -1 and PAD4 FP inh 0.
Screening Cc1[nH]n(-c2ccccc2)c(=O)c1/C=N/N(C)c1ccccc1 returned TDP2 absorb 42*, GSTO1 inh -1, Fh CTSL1 inh -5, PAD4 FP inh 2 and TDP2 inh conf 9.
`NC1=C(Cl)C(=O)c2ccc(S(N)(=O)=O)cc2C1=O` gave TDP2 absorb 76* and TDP2 inh conf 74*.
For CCCc1nnc(NC(=O)CCC(=O)N2CCCCC2)s1 the results were TDP2 absorb 26*, GSTO1 inh -1, Fh CTSL1 inh 0, PAD4 FP inh -1 and TDP2 inh conf -6.
Screening Cc1cc2oc(C(=O)NCCc3ccc(S(N)(=O)=O)cc3)c(C)c2cc1C returned TDP2 absorb 30*, GSTO1 inh -29, Fh CTSL1 inh 4, PAD4 FP inh -8 and TDP2 inh conf 3.
For O=S(=O)(O)CCS the results were TDP2 absorb 3, GSTO1 inh -5, Fh CTSL1 inh 1 and PAD4 FP inh 3.
`Cc1nc[nH]c(=O)c1Br` gave TDP2 absorb -5, GSTO1 inh 0, Fh CTSL1 inh -4 and PAD4 FP inh -3.
`COc1ccc([N+](=O)[O-])cc1NC(=S)NC(C)=O` gave TDP2 absorb -2, GSTO1 inh -4, Fh CTSL1 inh 1 and PAD4 FP inh -4.
CCCCNC(=S)N(CCN(CC)CC)Cc1cc2cc3c(cc2[nH]c1=O)OCO3 was read as TDP2 absorb -13, GSTO1 inh 11, Fh CTSL1 inh 1 and PAD4 FP inh -7.
`Cc1ccc(Nc2nc(N)nc(CN3CCCCCC3)n2)c(C)c1` gave TDP2 absorb 38*, GSTO1 inh 8, Fh CTSL1 inh -2, PAD4 FP inh -1 and TDP2 inh conf -3.
Screening Cc1ccc(C)c(CN2CCSCC2)c1 returned TDP2 absorb 26*, GSTO1 inh -1, Fh CTSL1 inh -1, PAD4 FP inh -9 and TDP2 inh conf 4.
Screening NC(=O)c1cc2ccccc2o/c1=N\NC(=O)c1ccncc1 returned TDP2 absorb 32*, GSTO1 inh 19, Fh CTSL1 inh 2, PAD4 FP inh -1 and TDP2 inh conf 0.
For COc1ccc(Cn2c(NC(=O)c3ccccc3)nc(Cc3ccccc3)c2-c2ccccc2)c(OC)c1 the results were TDP2 absorb 5.
`COc1cc(-n2c(C)nc3cc(C(=O)N4CCCC4)ccc32)cc(OC)c1OC` gave TDP2 absorb -1.
`CC(=O)c1c2c3c(cccc3n(C)c1=O)C(=O)c1ccccc1-2` gave GSTO1 inh 9, Fh CTSL1 inh 0 and PAD4 FP inh 12.
Screening CSc1ccc(/C=N\Nc2nncn2N)cc1 returned TDP2 absorb 64*, GSTO1 inh 14, Fh CTSL1 inh 2, PAD4 FP inh 42* and TDP2 inh conf 6.
Screening Cc1ccc(-n2nc3c(c2NC(=O)C2CC2)CS(=O)(=O)C3)cc1 returned TDP2 absorb 27*, GSTO1 inh 2, Fh CTSL1 inh -2, PAD4 FP inh 1 and TDP2 inh conf 7.
`COc1ccccc1CCn1cnc(-c2cccc(F)c2)c1CC(C)C` gave TDP2 absorb 3.
`O=[N+]([O-])c1ccc(N/N=C/c2cccnc2)cc1` gave TDP2 absorb -4, GSTO1 inh -1, Fh CTSL1 inh 5 and PAD4 FP inh -2.
CC(Nc1cccc2ccccc12)C(=O)N/N=C/c1ccc([N+](=O)[O-])cc1 (stereo unspecified) was read as TDP2 absorb 31*, GSTO1 inh -3, Fh CTSL1 inh 4, PAD4 FP inh -1 and TDP2 inh conf 0.
For O=C(Nc1ccc(-c2nc3ccc(NC(=O)c4cccs4)cc3[nH]2)cc1)c1cccs1 the results were TDP2 absorb 8, GSTO1 inh 4, Fh CTSL1 inh 7 and PAD4 FP inh -6.
CN1CCN(C2=C(Cl)C(=O)c3ccccc3C2=O)CC1 was read as TDP2 absorb 69* and TDP2 inh conf 80*.
